Compound activity (PubChem)
PERK inhibitor: human PERK inhibition, primary cell-based screen. actives 0.17% (n = 220,000). CHO PERK-DD fusion, SEAP luminescence translation reporter. inhibition, % at 5.6 µM. Q9NZJ5;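 active means inhibition above the mean inhibition of all tested compounds plus 3 SD, set separately per screening campaign, cut at about 2.9% in these data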;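 further: PERK kinase domain activated by AP20187 dimerizer at 100 nM; 0% = DMSO with dimerizer and 100% = rapamycin at 8.4 µM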
H9c2 TAG inh: inhibitors of triacylglycerol accumulation | H9c2 cells, Nile Red lipid (TAG) fluorescence; cells loaded with 200 µM oleic acid | actives 0.66% (n = 230,000) | inhibition, % at 12.5 µM;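 active means pattern-corrected inhibition of lipid staining of at least 50% with the nuclear-stain viability signal not falling by more than 50%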;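 further: 0% = DMSO wells and 100% = triacsin C control wells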
Rad51 HR inh: blocks human Rad51 in homologous recombination | Q06609 | hRad51 DNA strand exchange, fluorescence dequenching | inhibition, % at 10 µM | actives 0.085% (n = 200,000) | AID 1385;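 active means inhibition above 40% at the single screening dose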;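 further: 0% = DMSO control wells and 100% = blanks with heterologous ssDNA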
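material = hRad51 filaments on single-stranded DNA | timing = filaments 15 min 37 °C, then compound 30 min | signal = FRET fluorescence dequenching, excitation 485 nm, emission 520 nm | benchmarks = control wells and blank wells on each plate | evaluation = percent inhibition relative to plate controls and blanks | compound = 10 µM final, single point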
Hck-Nef inh: blocks Nef-activated human Hck kinase. actives 0.68% (n = 220,000). P08631. Recombinant Hck-YEEI plus Nef, Z-Lyte FRET kinase assay. inhibition, % at 20 µM. AID 463187;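 active means Hck-Nef kinase inhibition above about 50%, limit read from the data; inactive means inhibition below that limit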;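 further: 0% = DMSO with Hck plus Nef and 100% = Hck alone without Nef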
PKD1 kinase inh: blocks activity of human protein kinase D1. Q15139. PKD1 kinase fluorescence polarization assay. inhibition, % (no concentration beside the values). actives 0.056% (n = 200,000). AID 797; in the data active means inhibition above about 50%
Mdm2 ligase inh: blocks human Mdm2 ubiquitin ligase activity; cell-based MDM2 ubiquitination luciferase reporter, 2 h; 0 = plate control, 100 = twice control, blank-subtracted; signal enhancement, % at 5 µM; actives 0.11% (n = 210,000); AID 1230;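 active means signal enhancement of 30% or more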;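 further: luminescence tracks abundance of the self-degrading MDM2-luciferase fusion protein; higher signal means inhibition of MDM2 E3 ligase activity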
Target sequence (Q00987 whole entry, looked up, the tested form may be a part): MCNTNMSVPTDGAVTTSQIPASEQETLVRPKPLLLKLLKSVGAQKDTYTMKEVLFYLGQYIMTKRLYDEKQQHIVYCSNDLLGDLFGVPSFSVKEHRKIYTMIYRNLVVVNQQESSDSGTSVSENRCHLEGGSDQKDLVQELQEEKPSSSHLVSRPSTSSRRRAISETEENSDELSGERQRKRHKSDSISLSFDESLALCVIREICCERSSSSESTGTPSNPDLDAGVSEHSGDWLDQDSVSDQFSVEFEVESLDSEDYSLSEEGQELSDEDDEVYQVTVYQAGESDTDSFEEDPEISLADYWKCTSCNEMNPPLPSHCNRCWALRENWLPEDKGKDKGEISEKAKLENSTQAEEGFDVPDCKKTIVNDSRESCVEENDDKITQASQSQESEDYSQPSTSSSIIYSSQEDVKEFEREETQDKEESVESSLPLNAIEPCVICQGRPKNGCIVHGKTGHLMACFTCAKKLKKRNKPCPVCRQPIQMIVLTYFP
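Assay system: stable mammalian line carrying autodegrading MDM2–luciferase fusion reporter; amount: 2000 cells seeded into each well; buffer or medium: DMEM; benchmarks: plate control and blank wells; signal: luciferase luminescence; timing: 2 h compound exposure at 37 °C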
Starred values were filed as active, the others as inactive; · = no result given. Most compounds without a hit are left out; they make up all but 1.3% or so of the library.

SMILES | PERK inhibitor | H9c2 TAG inh | Rad51 HR inh | Hck-Nef inh | PKD1 kinase inh | Mdm2 ligase inh
N#Cc1c(Br)n(C2OC(CO)C(O)C2O)c2ncnc(N)c12 (stereo not given) | · | 52* | · | · | · | ·
CCS(=O)(=O)Nc1cccc(C(=C2CCCCC2)c2cnc[nH]2)c1 | · | -5 | · | · | · | ·
C[C@H]1CC[C@H]2NCCN[C@H]2C1 | 3.1* | 1 | -15 | -2 | · | -10
O=c1c2ccccc2nc(-c2ccccc2)n1-c1cccnc1 | 0 | · | -4 | -1 | 0 | -32
Cc1ccc(-c2nc3ccccc3c(=O)n2-c2cccnc2)cc1 | 0 | -7 | 3 | 4 | -8 | 34*
C=C1C(=O)O[C@H]2C[C@@H](C)[C@@H]3C=CC(=O)[C@@]3(C)C[C@H]12 | · | · | · | 30 | · | 35*
Oc1ccc(CC2(N3CCCC3)CCCCC2)cc1 | · | 5 | · | · | · | ·
Nc1ccc2c(c1)oc1ccccc12 | 3.6* | · | -6 | 2 | -15 | 6
C=C1C(C)C2C(Cc3ccccc3)NC(=O)C23C(OC(C)=O)C=CC(C)(O)CC(C)CC=CC3C1O (stereo not given) | · | 98* | · | · | · | ·
Cc1ccc(N2C(=O)NC(=O)/C(=C/c3ccc(-c4ccc(C(=O)O)c(Cl)c4)o3)C2=O)cc1 | 0 | -2 | 3 | 52* | -6 | 20
COc1cccc(C2=NOC(C(=O)N3CCC4(CC3)OCCO4)C2)c1 (stereo not given) | 0 | · | 87* | 0 | 16 | -25
O=C1NC(=O)N(CCc2ccc(F)cc2)C(=O)/C1=C\C=C\c1ccccc1 | 1 | 20 | 6 | 27 | 0 | 50*
CC(=O)O[C@@H]1/C=C/[C@](C)(O)C[C@@H](C)C/C=C/[C@H]2[C@H](O)C(C)=C(C)[C@H]3[C@H](Cc4ccccc4)NC(=O)[C@@]123 | · | · | 2 | · | · | ·
COc1ccc(CN2C(=O)NC(=O)/C(=C/c3ccc([N+](=O)[O-])o3)C2=O)cc1 | 1 | · | -46 | 142* | -6 | -19
CCN1C(=O)/C(=C\c2ccc([N+](=O)[O-])s2)C(=O)NC1=S | 2 | · | 12 | 89* | 0 | -14
C=C1C(=O)OC2CC(C)C3C=CC(=O)C3(C)C(O)C12 (stereo not given) | · | 72 | · | · | · | ·
C=CCN1C(=O)/C(=C/c2ccc(Br)s2)C(=O)NC1=S | · | -7 | · | · | · | ·
O=c1c2ccccc2nc(-c2ccccc2)n1-c1ccccc1 | -2 | -10 | -8 | 3 | · | -12
COC(=O)C1=C(c2ccc(OCc3ccccc3)cc2)C[C@@H]2CC[C@H]1N2C(=O)NCc1ccccc1 | · | -13 | · | · | · | ·
CN(C)/C=C1/C(=O)NC(=O)N(CCNc2ncc(C(F)(F)F)cc2Cl)C1=O | 1 | · | -21 | 154* | -2 | 0
O=C1NC(=O)N(Cc2ccccc2)C(=O)/C1=C/c1cnc(-c2ccccc2)nc1 | 0 | · | -3 | 58* | 4 | -14
Cc1cccc(N2C(=O)NC(=O)/C(=C\c3cccn3-c3ccc(Cl)cc3)C2=O)c1 | 2 | 24 | -8 | 3 | 1 | 40*
C=C1C(=O)O[C@@H]2C[C@@H](C)[C@@H]3C4OC4C(=O)[C@@]3(C)[C@@H](O)[C@H]12 (stereo not given in full) | · | 111* | -12 | 30 | · | 31*
COC(=O)C1=C(c2cc3ccccc3s2)C[C@@H]2CC[C@H]1N2C(=O)N1CCC(O)CC1 | · | -20 | 5 | · | · | ·
CC(C)c1ccc(N2C(=O)NC(=O)/C(=C/c3cnc(-c4ccccc4)nc3)C2=O)cc1 | 1 | · | 7 | 6 | -5 | -9
SMILES | PERK inhibitor | H9c2 TAG inh | Rad51 HR inh | Hck-Nef inh | PKD1 kinase inh | Mdm2 ligase inh
O=C(C1CC(c2ccc(Cl)c(Cl)c2)=NO1)N1CCC2(CC1)OCCO2 (stereo not given) | -1 | · | -10 | 4 | 2 | 3
COc1ccc(Oc2cc(NC(=O)c3nn(C)cc3[N+](=O)[O-])cc([N+](=O)[O-])c2)cc1 | -2 | · | 0 | 0 | -7 | -24
Clc1ccc(C(c2ccc(Cl)cc2)n2cc[n+](CC(OCc3ccc(Cl)cc3Cl)c3ccc(Cl)cc3Cl)c2)cc1 (stereo not given) | · | 133 | · | · | · | ·
N#Cc1cn(C2OC(CO)C(O)C2O)c2ncnc(N)c12 (stereo not given) | · | 90* | · | · | · | ·
CC1=CC(C)CC(C)OC(=O)CC(c2ccc(O)cc2)NC(=O)C(Cc2c(Br)[nH]c3ccccc23)N(C)C(=O)C(C)NC(=O)C(C)C1 (stereo not given) | · | 98* | · | · | · | ·
COC(=O)C1=C(c2ccccc2)C[C@@H]2CC[C@H]1N2C(=O)NCCCOC(C)C | · | -11 | -5 | · | · | ·
CC1CCC(C(C)C)C(OC(=O)Cn2c(COc3ccccc3)[n+](C)c3ccccc32)C1 (stereo not given) | -1 | 104* | -6 | 25 | · | -10
COc1ccc(/C=C2/C(=O)NC(=O)N(Cc3ccco3)C2=O)cc1 | 0 | · | -6 | 57* | -3 | -24
CNc1cc(Cl)c2nonc2c1[N+](=O)[O-] | 0 | 79* | -2 | -28 | -5 | -4
CC(=O)OC1CCC2(C)C(=CC(=O)C3C2CCC2(C)C(OC(C)=O)CCC32)C1 (stereo not given) | · | -8 | · | · | · | ·
Cc1ccc(/C=C2/C(=O)NC(=O)N(Cc3ccc(F)cc3)C2=O)o1 | 1 | · | -1 | 21 | · | 4
COc1cc(/C=C2\C(=O)NC(=O)N(c3ccccc3)C2=O)c([N+](=O)[O-])cc1OC | 3.0* | 6 | -57 | 33 | 8 | -33
CCC(C)n1c(O)c(C=Nc2cccc(C(F)(F)F)c2)c(=O)[nH]c1=S (stereo not given) | 1 | · | 3 | 1 | 6 | -9
COc1ccc(C(=O)C2CCCN(CCc3ccccc3)C2)cc1OC (stereo not given) | · | -5 | · | · | · | ·
COc1ccc(C(CC(=O)c2ccc3c(c2)OCO3)c2c(O)c3ccccc3oc2=O)cc1OC (stereo not given) | · | -6 | · | · | · | ·
O=C1N(c2cccc(Cl)c2)C(c2cccnc2)N2CCCN12 (stereo not given) | 2 | 0 | 7 | 19 | -4 | 3
C[N+]1(C)C2CCC1CC(OC(=O)c1ccco1)C2 (stereo not given) | 3.3* | -10 | -3 | 15 | · | -4
CS(=O)(=O)c1ccc(C2=C(CNC(=O)c3cccnc3)[C@H]3CC[C@@H](C2)N3Cc2ccccc2)cc1 | · | 13 | · | · | · | ·
CN1CCN(c2ccc3c(c2)S(=O)(=O)c2ccccc2C3=O)CC1 | · | -8 | -7 | · | · | ·
CCC(C)NC(=O)CN1C(=O)CN=C(c2ccccc2)c2ccccc21 (stereo not given) | 3.1* | -7 | -4 | -1 | 4 | -63
CCCN1CCO[C@@H]2c3cc(O)ccc3OC[C@H]21 | · | 3 | · | · | · | ·
CCOC(=O)c1c(N)n(CCCOC(=O)c2ccco2)c2nc3ccccc3nc12 | -1 | 53* | 10 | 30 | -3 | -28
COc1cc(/C=C2\C(=O)NC(=O)N(c3ccccc3)C2=O)cc(OC)c1O | 0 | · | 10 | 1 | 4 | -12
COC(=O)C1=C(c2ccc(C(C)=O)cc2)C[C@@H]2CC[C@H]1N2C(=O)NCc1ccc(F)cc1 | · | -6 | · | · | · | ·
